Experimental data reported in ChEMBL document CHEMBL3817796, “Discovery of Novel 15-Lipoxygenase Activators To Shift the Human Arachidonic Acid Metabolic Network toward Inflammation Resolution” (J Med Chem, 2016).

Columns and labels:
[1] = target: T1, Leukotriene A-4 hydrolase (Homo sapiens) (UniProt P09960); assay: Activation of LTA4H hydrolase activity (unknown origin) assessed as LTB4 formation at 100 uM by enzyme linked immunosorbent assay
T1 sequence (whole entry): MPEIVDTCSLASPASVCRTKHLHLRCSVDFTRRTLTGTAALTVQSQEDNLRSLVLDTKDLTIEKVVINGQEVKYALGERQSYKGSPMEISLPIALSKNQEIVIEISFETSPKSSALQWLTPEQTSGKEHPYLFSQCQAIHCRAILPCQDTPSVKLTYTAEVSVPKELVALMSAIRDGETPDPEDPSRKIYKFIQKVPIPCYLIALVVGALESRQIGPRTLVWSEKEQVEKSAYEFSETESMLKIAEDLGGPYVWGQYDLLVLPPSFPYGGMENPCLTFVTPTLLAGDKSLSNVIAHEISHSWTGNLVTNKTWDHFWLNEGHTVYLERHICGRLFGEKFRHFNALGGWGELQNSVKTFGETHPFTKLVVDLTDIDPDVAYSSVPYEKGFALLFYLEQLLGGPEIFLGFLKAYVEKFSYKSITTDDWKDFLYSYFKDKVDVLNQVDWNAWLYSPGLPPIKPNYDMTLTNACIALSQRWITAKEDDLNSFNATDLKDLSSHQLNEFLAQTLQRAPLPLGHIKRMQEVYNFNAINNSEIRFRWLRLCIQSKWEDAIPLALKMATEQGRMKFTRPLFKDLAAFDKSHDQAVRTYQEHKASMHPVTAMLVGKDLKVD
Method in brief: (§1)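 LTA4H hydrolase activity read as LTB4 formation by ELISA. Compound handled as in the 15-LOX assay.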

[2] = target: Prostaglandin G/H synthase 1 (Homo sapiens) (UniProt P23219); assay: Inhibition of COX1 (unknown origin) assessed as reduction in PGG2 to PGH2 conversion by measuring N,N,N',N'-tetramethyl-p-phenylenediamine oxidation at 100 uM by spectrophotometry
Chain of Prostaglandin G/H synthase 1 (Homo sapiens) (P23219 whole entry): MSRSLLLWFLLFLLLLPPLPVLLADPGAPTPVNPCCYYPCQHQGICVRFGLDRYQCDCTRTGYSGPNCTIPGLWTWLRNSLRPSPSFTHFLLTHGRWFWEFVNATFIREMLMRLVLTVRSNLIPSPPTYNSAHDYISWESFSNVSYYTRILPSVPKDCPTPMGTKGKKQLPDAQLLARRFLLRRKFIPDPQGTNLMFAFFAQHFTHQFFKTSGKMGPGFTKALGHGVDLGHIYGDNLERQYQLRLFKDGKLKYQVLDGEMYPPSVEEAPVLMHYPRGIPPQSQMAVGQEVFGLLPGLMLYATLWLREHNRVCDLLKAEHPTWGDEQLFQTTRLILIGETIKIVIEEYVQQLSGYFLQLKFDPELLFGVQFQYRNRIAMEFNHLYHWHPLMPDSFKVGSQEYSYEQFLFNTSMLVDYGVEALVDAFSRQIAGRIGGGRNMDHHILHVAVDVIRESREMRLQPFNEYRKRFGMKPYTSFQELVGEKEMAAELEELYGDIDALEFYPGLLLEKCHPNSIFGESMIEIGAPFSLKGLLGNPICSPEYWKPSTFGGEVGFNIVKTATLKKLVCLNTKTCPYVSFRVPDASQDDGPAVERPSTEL

[3] = target: T2, Prostaglandin G/H synthase 2 (Homo sapiens) (UniProt P35354); assay: Activation of COX2 (unknown origin) assessed as PGG2 to PGH2 conversion by measuring N,N,N',N'-tetramethyl-p-phenylenediamine oxidation at 100 uM by spectrophotometry
T2 sequence (whole entry): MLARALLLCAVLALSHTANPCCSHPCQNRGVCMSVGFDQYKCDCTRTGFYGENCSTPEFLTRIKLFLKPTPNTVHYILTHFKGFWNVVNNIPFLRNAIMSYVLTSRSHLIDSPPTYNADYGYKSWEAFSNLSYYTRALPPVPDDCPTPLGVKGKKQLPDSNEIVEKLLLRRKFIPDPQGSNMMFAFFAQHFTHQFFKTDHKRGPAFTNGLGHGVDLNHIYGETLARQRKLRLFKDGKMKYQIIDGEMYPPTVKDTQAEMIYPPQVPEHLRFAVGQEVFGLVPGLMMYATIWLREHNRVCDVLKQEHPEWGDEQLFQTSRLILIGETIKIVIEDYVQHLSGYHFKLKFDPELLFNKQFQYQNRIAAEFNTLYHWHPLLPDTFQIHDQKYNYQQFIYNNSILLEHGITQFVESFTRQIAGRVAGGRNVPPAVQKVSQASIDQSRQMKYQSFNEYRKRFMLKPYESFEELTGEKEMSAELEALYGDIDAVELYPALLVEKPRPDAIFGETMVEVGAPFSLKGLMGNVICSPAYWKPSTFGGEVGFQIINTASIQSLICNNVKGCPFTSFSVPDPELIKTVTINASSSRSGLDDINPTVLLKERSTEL

[4] = target: T1, Leukotriene A-4 hydrolase (Homo sapiens); assay: Inhibition of LTA4H hydrolase activity (unknown origin) assessed as reduction in LTB4 formation at 100 uM by enzyme linked immunosorbent assay; method in brief: as §1
[5] = target: T3, Cytosolic phospholipase A2 (Homo sapiens) (UniProt P47712); assay: Inhibition of human cPLA2 assessed as reduction in hydrolysis of 7-hydroxycoumarinyl-gamma-linolenate or 2-oxo-2H-chromen-[…] (6Z,9Z,12Z)-octadeca-6,9,12-trienoate at 100 uM by fluorometry
T3 sequence (whole entry): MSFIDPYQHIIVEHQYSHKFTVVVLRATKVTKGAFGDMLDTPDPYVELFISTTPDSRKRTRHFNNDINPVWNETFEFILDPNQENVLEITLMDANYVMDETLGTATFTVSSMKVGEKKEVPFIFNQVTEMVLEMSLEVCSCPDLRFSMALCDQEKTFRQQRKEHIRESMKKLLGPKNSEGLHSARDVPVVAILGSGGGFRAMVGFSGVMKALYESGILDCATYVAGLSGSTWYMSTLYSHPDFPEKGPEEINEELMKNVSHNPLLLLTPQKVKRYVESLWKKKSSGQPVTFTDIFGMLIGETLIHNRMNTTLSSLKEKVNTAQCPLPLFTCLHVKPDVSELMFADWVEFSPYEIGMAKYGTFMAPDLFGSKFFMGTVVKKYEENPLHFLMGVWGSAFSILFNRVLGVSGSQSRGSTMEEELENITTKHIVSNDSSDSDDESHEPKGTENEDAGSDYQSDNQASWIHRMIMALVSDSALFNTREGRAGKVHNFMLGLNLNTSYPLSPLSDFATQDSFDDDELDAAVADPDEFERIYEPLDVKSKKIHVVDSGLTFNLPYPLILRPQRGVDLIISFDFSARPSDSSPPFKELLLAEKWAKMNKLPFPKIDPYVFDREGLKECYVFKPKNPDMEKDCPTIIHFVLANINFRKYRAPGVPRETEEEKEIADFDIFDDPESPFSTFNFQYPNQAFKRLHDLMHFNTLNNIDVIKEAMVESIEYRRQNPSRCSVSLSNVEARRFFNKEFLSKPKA
Method in brief: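 Purified human cPLA2 (1 μg/mL final) started the reaction with 7-hydroxycoumarinyl-γ-linolenate substrate. Fluorescence (ex 355/em 460 nm) recorded over 84 min. Compound handled as in the 15-LOX assay.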

## CN1CCN(CC(=O)N2N=C3/C(=C/c4ccccc4)CCCC3C2c2ccccc2)CC1 (stereo not given)
[1]
  Activity: < 5%
[2]
  inhibition: < 5%
[3]
  Activity: < 5%
[4]
  inhibition: < 5%
[5]
  inhibition: 20%
